{
  "source": "the EternaBench riboswitch data",
  "key": {"MS2 coat protein [1]": {"test_system": "MS2 coat protein", "test": "apparent Kd, MS2 coat protein; higher = weaker binding; RNA-MaP array; theophylline 2 mM where present", "conditions": "designed as: ON switch for theophylline", "method_in_brief": "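Stalled E. coli RNA polymerase produced the designs on Illumina sequencing-chip clusters. SNAP-549-labelled MS2 coat protein was added from 0.7 or 1.5 nM, doubling to 3 µM, without and then with constant ligand, in 100 mM Tris-HCl pH 7.5, 80 mM KCl, 4 mM MgCl2, BSA, DTT, yeast tRNA and Tween-20. The apparent Kd is the median of filtered per-cluster fits of green signal normalised to red-channel RNA signal and control-cluster median Fmax.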"}, "MS2 coat protein [2]": {"test_system": "MS2 coat protein", "test": "apparent Kd, MS2 coat protein; higher = weaker binding; RNA-MaP array", "method_in_brief": "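On an Illumina sequencing chip, sequenced DNA templates served for transcription of the designed RNAs, which were then bound at room temperature by fluorescently labeled MS2 coat protein at 1.5 nM to 3 μM, with or without input ligand. Apparent Kd is the median of the fits to each cluster's binding curve. Only designs measured on at least 10 clusters were kept.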"}, "[3]": {"conditions": "designed as: OFF switch for flavin mononucleotide, no ligand"}, "[4]": {"conditions": "ligand present: flavin mononucleotide, designed as: OFF switch for flavin mononucleotide"}, "[5]": {"conditions": "designed as: ON switch for theophylline, no ligand"}, "[6]": {"conditions": "ligand present: theophylline, designed as: ON switch for theophylline"}, "[7]": {"conditions": "designed as: ON switch for flavin mononucleotide, no ligand"}, "[8]": {"conditions": "ligand present: flavin mononucleotide, designed as: ON switch for flavin mononucleotide"}},
  "data": [
    {"sequence": "UGUUUUAAAAGUGAUACCAGACAAACAUGAGGAUCACCCAUGUAACAUGAGAGAUAAUAAGUCCCUUGGCAGCACAUAAUUAGUA", "values": [
      {"measurement": "apparent Kd", "setting": "MS2 coat protein [1]; no ligand", "result": 31.8, "unit": "nM"},
      {"measurement": "apparent Kd", "setting": "MS2 coat protein [1]; ligand present: theophylline", "result": 26.4, "unit": "nM"}
    ]},
    {"sequence": "AAUUAAUUAACCGAUACCAGCCAACCAAAACAUGAGGAUCACCCAUGUAAGAAGAAGGGUGGCCCUUGGCAGCGGUUAAUUAAUU", "values": [
      {"measurement": "apparent Kd", "setting": "MS2 coat protein [1]; no ligand", "result": 27.8, "unit": "nM"},
      {"measurement": "apparent Kd", "setting": "MS2 coat protein [1]; ligand present: theophylline", "result": 9.07, "unit": "nM"}
    ]},
    {"sequence": "UUACAUGAGGAUCACCCAUGUCAUAACGAUACCAGAUAGUUAAUGAUCCCUUGGCAGCGUAAUACCUAGACAUUUAAGUCAUAGG", "values": [
      {"measurement": "apparent Kd", "setting": "MS2 coat protein [1]; no ligand", "result": 56.2, "unit": "nM"},
      {"measurement": "apparent Kd", "setting": "MS2 coat protein [1]; ligand present: theophylline", "result": 19.6, "unit": "nM"}
    ]},
    {"sequence": "UCUUUCUUUGUAGAUACCAGCAUGUUAAGUUUCUUUUGACAUGAGGAUCACCCAUGUACAUGCCCUUGGCAGCUACAUUUUCUUU", "values": [
      {"measurement": "apparent Kd", "setting": "MS2 coat protein [1]; no ligand", "result": 15.2, "unit": "nM"},
      {"measurement": "apparent Kd", "setting": "MS2 coat protein [1]; ligand present: theophylline", "result": 16.5, "unit": "nM"}
    ]},
    {"sequence": "CCGAGGGUAGGAUAUUAGCACUUCUACAUGAGGAUCACCCAUGUACCUCAUCAUGAUGCCUAAGAAGGACCAGUGU", "values": [
      {"measurement": "apparent Kd", "setting": "MS2 coat protein [2]; [3]", "result": 65.7, "unit": "nM"},
      {"measurement": "apparent Kd", "setting": "MS2 coat protein [2]; [4]", "result": 158, "unit": "nM"}
    ]},
    {"sequence": "AACUGGAAGGAAGGAUAUUCAACCACGAUCAGUGCCAAGCACAUGAGGAUCACCCAUGUUGUCCUGAAGAAGGUCCUAUGUCAA", "values": [
      {"measurement": "apparent Kd", "setting": "MS2 coat protein [2]; [3]", "result": 16.3, "unit": "nM"},
      {"measurement": "apparent Kd", "setting": "MS2 coat protein [2]; [4]", "result": 11.5, "unit": "nM"}
    ]},
    {"sequence": "ACUGGACAUGAGGAUCACCCAUGUGGCGAUACCAGUUUCAGCGGGAACCCUUGGCAGCGCGGUGCCGGCCAUAGAAGUUCUGGGA", "values": [
      {"measurement": "apparent Kd", "setting": "MS2 coat protein [2]; [5]", "result": 51.4, "unit": "nM"},
      {"measurement": "apparent Kd", "setting": "MS2 coat protein [2]; [6]", "result": 60.1, "unit": "nM"}
    ]},
    {"sequence": "UCACUACAGUAGAAGGUAGGUACAUGAGGAUCACCCAUGUGGUAGGGAGAUUUACACUGUUUCGCUAAGGAUAUACUGGCCAAU", "values": [
      {"measurement": "apparent Kd", "setting": "MS2 coat protein [2]; [3]", "result": 207, "unit": "nM"},
      {"measurement": "apparent Kd", "setting": "MS2 coat protein [2]; [4]", "result": 125, "unit": "nM"}
    ]},
    {"sequence": "GAUAGUCCCAAGGAUAUGUGGGUUUUAUCUUCUACAGAAGGUGGGACAUGAGGAUCACCCAUGUUGCGGCGAGG", "values": [
      {"measurement": "apparent Kd", "setting": "MS2 coat protein [2]; [3]", "result": 26.8, "unit": "nM"},
      {"measurement": "apparent Kd", "setting": "MS2 coat protein [2]; [4]", "result": 261, "unit": "nM"}
    ]},
    {"sequence": "UUACGGCCGGAAGGAUAUUGUGGCUCCGGAGUAACAUGAGGAUCACCCAUGUGAAUCAAACACAACAAGAAGGUCCCAAAUAGG", "values": [
      {"measurement": "apparent Kd", "setting": "MS2 coat protein [2]; [7]", "result": 15.9, "unit": "nM"},
      {"measurement": "apparent Kd", "setting": "MS2 coat protein [2]; [8]", "result": 15.5, "unit": "nM"}
    ]},
    {"sequence": "GUACGGUUCCAAGGAUAUGAUAGGUGACAUGAGGAUCACCCAUGUGCCGGUGGUGGGAGCGAGGAUCAGAAGGUGGCCAGCGGU", "values": [
      {"measurement": "apparent Kd", "setting": "MS2 coat protein [2]; [7]", "result": 60, "unit": "nM"},
      {"measurement": "apparent Kd", "setting": "MS2 coat protein [2]; [8]", "result": 45.4, "unit": "nM"}
    ]},
    {"sequence": "GAAUACGUCAUGAUGAACAUGAGGAUCACCCAUGUAGUGCCUUAGGAUAUGCUACGAUUACUGCCGCAGAAGGAAGUGCAAGAA", "values": [
      {"measurement": "apparent Kd", "setting": "MS2 coat protein [2]; [7]", "result": 44.1, "unit": "nM"},
      {"measurement": "apparent Kd", "setting": "MS2 coat protein [2]; [8]", "result": 28.4, "unit": "nM"}
    ]},
    {"sequence": "GUAAAACGGAAGAAGGCGCGGAGUACAGGGUAAAAUCAGGUCACAUGAGGAUCACCCAUGUGGAGCGAGGAUAUUCAUAAGGUA", "values": [
      {"measurement": "apparent Kd", "setting": "MS2 coat protein [2]; [3]", "result": 24.7, "unit": "nM"},
      {"measurement": "apparent Kd", "setting": "MS2 coat protein [2]; [4]", "result": 63.2, "unit": "nM"}
    ]},
    {"sequence": "GCACGGAAAGGAUAUACAUGAGGAUCACCCAUGUUUCUUCUCAGGGCAAUUACCACAUGUAGAAGGUUCUCCAG", "values": [
      {"measurement": "apparent Kd", "setting": "MS2 coat protein [2]; [3]", "result": 29.4, "unit": "nM"},
      {"measurement": "apparent Kd", "setting": "MS2 coat protein [2]; [4]", "result": 39.8, "unit": "nM"}
    ]},
    {"sequence": "CUACUCAUAGGAUAUGAAGCCCGAGACAUGAGGAUCACCCAUGUAUGAUCUACUGUGCGCUCAGAAGGAUGCAGUA", "values": [
      {"measurement": "apparent Kd", "setting": "MS2 coat protein [2]; [3]", "result": 23.9, "unit": "nM"},
      {"measurement": "apparent Kd", "setting": "MS2 coat protein [2]; [4]", "result": 13.4, "unit": "nM"}
    ]},
    {"sequence": "CGUGAAUACGAAGGAUAUGAAACAUGAGGAUCACCCAUGUAAGGUUUAAGCGACGGCUUGACAGGUCAGAAGGUCGUCCGCAUG", "values": [
      {"measurement": "apparent Kd", "setting": "MS2 coat protein [2]; [7]", "result": 42.2, "unit": "nM"},
      {"measurement": "apparent Kd", "setting": "MS2 coat protein [2]; [8]", "result": 27.8, "unit": "nM"}
    ]},
    {"sequence": "UAUGUCGCCGAAGAUACCAGCCUGGCAAGCAACAUGAGGAUCACCCAUGUAAUUACUUAUGGCCCUUGGCAGCUUCAAAUAGAGC", "values": [
      {"measurement": "apparent Kd", "setting": "MS2 coat protein [2]; [5]", "result": 11.4, "unit": "nM"},
      {"measurement": "apparent Kd", "setting": "MS2 coat protein [2]; [6]", "result": 11.8, "unit": "nM"}
    ]},
    {"sequence": "UUGCAUUCUAAUCCUCUUACGACAUGAGGAUCACCCAUGUGUCAGGAUAUUCGAGAAGGAGCGACGAAGAAGGGACUAAUACAC", "values": [
      {"measurement": "apparent Kd", "setting": "MS2 coat protein [2]; [3]", "result": 40.7, "unit": "nM"},
      {"measurement": "apparent Kd", "setting": "MS2 coat protein [2]; [4]", "result": 32.8, "unit": "nM"}
    ]},
    {"sequence": "ACGAGACGUCUGGAUACCAGCCCAGCGAUAAACAUGAGGAUCACCCAUGUCAAACCACCCGGCCCUUGGCAGCCACGUACCUCAC", "values": [
      {"measurement": "apparent Kd", "setting": "MS2 coat protein [2]; [5]", "result": 14.5, "unit": "nM"},
      {"measurement": "apparent Kd", "setting": "MS2 coat protein [2]; [6]", "result": 10, "unit": "nM"}
    ]},
    {"sequence": "AGAGAAAAGUAACAUGAGGAUCACCCAUGUAUCCCACGAGUCAGAAGGAGCGGGUUGAUACGAGGCUAGGAUAUGAAGAGUCAU", "values": [
      {"measurement": "apparent Kd", "setting": "MS2 coat protein [2]; [7]", "result": 153, "unit": "nM"},
      {"measurement": "apparent Kd", "setting": "MS2 coat protein [2]; [8]", "result": 98.7, "unit": "nM"}
    ]},
    {"sequence": "AUCAAGUGAGGAUAUCCGUAGACUCCUAAUCAGCGACUCAAGGAGAAGGCACAUGAGGAUCACCCAUGUUAGAU", "values": [
      {"measurement": "apparent Kd", "setting": "MS2 coat protein [2]; [3]", "result": 19.6, "unit": "nM"},
      {"measurement": "apparent Kd", "setting": "MS2 coat protein [2]; [4]", "result": 20.8, "unit": "nM"}
    ]},
    {"sequence": "UUCUUACAUGAGGAUCACCCAUGUCUACACCCUACAGGAUAUGAUGCGGUGAAGACCAAUUCAGAAGGGUAAGGUC", "values": [
      {"measurement": "apparent Kd", "setting": "MS2 coat protein [2]; [7]", "result": 84.1, "unit": "nM"},
      {"measurement": "apparent Kd", "setting": "MS2 coat protein [2]; [8]", "result": 22.9, "unit": "nM"}
    ]},
    {"sequence": "AUCAGUCAAGAAGGAUAUGCAAUAUCCUGGCACGUAGACAUGAGGAUCACCCAUGUGCAGGCUAAGCAGAAGGUCUUAGAAGGU", "values": [
      {"measurement": "apparent Kd", "setting": "MS2 coat protein [2]; [3]", "result": 16, "unit": "nM"},
      {"measurement": "apparent Kd", "setting": "MS2 coat protein [2]; [4]", "result": 9.8, "unit": "nM"}
    ]},
    {"sequence": "CGCAAUUCCUGAGGAUAUUGGCAGCGACAUGAGGAUCACCCAUGUGACCAUUUGGUGUUUUGUGUCAAGAAGGCAGCCCAUGAG", "values": [
      {"measurement": "apparent Kd", "setting": "MS2 coat protein [2]; [3]", "result": 44.9, "unit": "nM"},
      {"measurement": "apparent Kd", "setting": "MS2 coat protein [2]; [4]", "result": 33.8, "unit": "nM"}
    ]},
    {"sequence": "AAAUAAUCUAGUCCACAAUGUGACUCAGAUACCAGUGCAAAGCUACACCCUUGGCAGCUGGUUACAUGAGGAUCACCCAUGUCGU", "values": [
      {"measurement": "apparent Kd", "setting": "MS2 coat protein [2]; designed as: OFF switch for theophylline, no ligand", "result": 47.6, "unit": "nM"},
      {"measurement": "apparent Kd", "setting": "MS2 coat protein [2]; ligand present: theophylline, designed as: OFF switch for theophylline", "result": 116, "unit": "nM"}
    ]}
  ]
}
